Results: ChEMBL document CHEMBL2069303, “Stellettin A induces endoplasmic reticulum stress in murine B16 melanoma cells” (J Nat Prod, 2012)
The source made the active and inactive calls.

How the values were obtained:
B16-F10 [1] = test: Induction of autophagy in C57BL/6J mouse B16F10 cells assessed as LC32 accumulation at 0.6 ug/mL by immunoblot analysis; type: functional, cell-based
Outline: (§1)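 Treated B16F10 cells were PBS-washed and lysed in 50 mM Tris-Cl, 150 mM NaCl, 0.2% Triton X-100, aprotinin and PMSF, then spun at 4 °C. Protein was equalised by BCA. Lysates were run on 10% SDS-PAGE, transferred to PVDF, blocked with 2% gelatin and probed with specific primary antibodies (TRP-1 blots: 0–0.625 μg/mL for 24 h).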

B16-F10 [2] = test: Induction of endoplasmic reticulum stress in C57BL/6J mouse B16F10 cells assessed as immature TRP1 level at 0.6 ug/mL incubated for 12 to 24 hrs measured 1 hr post endoglycosidase H-treatment by immunoblot analysis; type: functional, cell-based
Outline: (§2)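 Lysates of treated B16F10 cells were prepared in RIPA buffer. Protein (10 μg) was digested with 100 units endoglycosidase H or peptide N-glycosidase F at 37 °C for 1 h, then immunoblotted for TRP-1 to separate EndoH-sensitive and EndoH-resistant glycoforms.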

HaCaT [3] = test: Selectivity ratio of IC50 for human HaCaT cells to IC50 for mouse TM3 cells; type: functional
B16-F10 [4] = test: Induction of endoplasmic reticulum stress in C57BL/6J mouse B16F10 cells assessed as deglycosylated TRP1 level at 0.6 ug/mL after 24 hrs by immunoblot analysis; type: functional, cell-based; outline: as §1
B16-F10 [5] = test: Induction of endoplasmic reticulum stress in C57BL/6J mouse B16F10 cells assessed as upregulation of GRP78 level at 0.625 ug/mL after 24 hrs by immunoblot analysis; type: functional, cell-based; outline: as §1
B16-F10 [6] = test: Induction of endoplasmic reticulum stress in C57BL/6J mouse B16F10 cells assessed as upregulation of GRP78 level at 0.625 ug/mL after 12 hrs by immunoblot analysis; type: functional, cell-based; outline: as §1
B16-F10 [7] = test: Cytotoxicity against C57BL/6J mouse B16F10 cells after 48 hrs by SRB assay; type: functional, cell-based; conditions: B16-F10, 48 h
Outline: (§3)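 B16F10 and TM3 cells in 96-well plates were exposed to serial dilutions (0.08–5 μg/mL) for 24 or 48 h. Proteins were fixed with 50% TCA, stained with 0.4% SRB in 1% acetic acid, rinsed with 1% acetic acid, and the dye was dissolved in 10 mM Tris base (pH 10.5). Absorbance was read at 570 nm. Triplicates in at least three separate experiments; IC50 from concentration–response.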

B16-F10 [8] = test: Induction of endoplasmic reticulum stress in C57BL/6J mouse B16F10 cells assessed as abnormally glycosylated TRP1 level at 0.6 ug/mL incubated for 12 hrs measured 1 hr post peptide N-glycosidase F-treatment by immunoblot analysis; type: functional, cell-based; outline: as §2
[9] = Cytotoxicity against mouse TM3 cells after 48 hrs by SRB assay; type: functional, cell-based; conditions: TM3, 48 h; outline: as §3
B16-F10 [10] = test: Induction of apoptosis in C57BL/6J mouse B16F10 cells assessed as Bcl2 activation at 0.6 ug/mL up to 48 hrs by immunoblot analysis; type: functional, cell-based
B16-F10 [11] = test: Induction of endoplasmic reticulum stress in C57BL/6J mouse B16F10 cells assessed as upregulation of HSC70 level at 0.625 ug/mL after 12 hrs by immunoblot analysis; type: functional, cell-based; outline: as §1
[12] = Selectivity ratio of IC50 for mouse Melan-a cells to IC50 for mouse TM3 cells; type: functional
HaCaT [13] = test: Selectivity ratio of IC50 for human HaCaT cells to IC50 for mouse B16F10 cells; type: functional
B16-F10 [14] = test: Induction of autophagy in C57BL/6J mouse B16F10 cells assessed as LC3-TYR colocalization at 0.625 to 2.5 ug/mL after 24 hrs by fluorescence microscopy; type: functional, cell-based
Outline: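 B16F10 cells on sterile coverslips were exposed to 0, 0.625, 1.25 or 2.5 μg/mL for 24 h, PBS-washed and paraformaldehyde-fixed. They were co-stained with anti-tyrosinase and anti-LC3, then AlexaFluor-488/594 secondary IgG. DAPI counterstain. Confocal microscopy used to score yellow overlap.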

B16-F10 [15] = test: Cytotoxicity against C57BL/6J mouse B16F10 cells after 24 hrs by SRB assay; type: functional, cell-based; conditions: B16-F10, 24 h; outline: as §3
B16-F10 [16] = test: Cytotoxicity against C57BL/6J mouse B16F10 cells assessed as cell viability after 24 hrs by SRB assay relative to control; type: functional
Outline: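 B16F10 cells (20 000/0.1 mL) were given serial concentrations (0.08–5 μg/mL) for 24 h. SRB read-out: TCA fixation, 0.4% SRB staining, acetic acid rinses, solubilisation in 10 mM Tris (pH 10.5), absorbance at 570 nm. Viability expressed relative to untreated control; triplicates in at least three experiments.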

HT-29 [17] = test: Selectivity ratio of IC50 for human HT-29 cells to IC50 for mouse TM3 cells; type: functional
B16-F10 [18] = test: Decrease in TRP1 level in C57BL/6J mouse B16F10 cells assessed as depigmentation after 48 hrs; type: functional, cell-based
B16-F10 [19] = test: Induction of endoplasmic reticulum stress in C57BL/6J mouse B16F10 cells assessed as immature TRP1 level at 0.6 ug/mL after 24 hrs by immunoblot analysis; type: functional, cell-based; outline: as §1
B16-F10 [20] = test: Selectivity ratio of IC50 for mouse Melan-a cells to IC50 for mouse B16F10 cells; type: functional
B16-F10 [21] = test: Induction of endoplasmic reticulum stress in C57BL/6J mouse B16F10 cells assessed as upregulation of HSC70 level at 0.625 ug/mL after 24 hrs by immunoblot analysis; type: functional, cell-based; outline: as §1
B16-F10 [22] = test: Induction of endoplasmic reticulum stress in C57BL/6J mouse B16F10 cells assessed as upregulation of GRP78 level after 24 hrs by immunofluorescence staining method; type: functional, cell-based
Outline: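 B16F10 cells (20 000/mL) on gelatinized coverslips were treated with 0, 0.31, 0.625, 1.25 or 2.5 μg/mL for 24 h. Fixed in 4% paraformaldehyde and immunostained for GRP78, with Alexa-594-conjugated secondary IgG. DAPI counterstain; confocal imaging.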

HT-29 [23] = test: Selectivity ratio of IC50 for human HT-29 cells to IC50 for mouse B16F10 cells; type: functional

C\C(=C/C=C/C(C)=C1/C(=O)C[C@H]2[C@@]3(C)CCC(=O)C(C)(C)[C@@H]3CC[C@]12C)c1ccc(C)c(=O)o1 [STELLETIN A]
active: Activity (B16-F10 [1]) | Activity (B16-F10 [2]) | Activity (B16-F10 [4]) | Activity (B16-F10 [6]) | Activity (B16-F10 [8]) | Activity (B16-F10 [11]) | Activity (B16-F10 [14]) | Activity (B16-F10 [18]) | Activity (B16-F10 [19]) | Activity (B16-F10 [22]) Dose-dependent effect
70%: Activity (B16-F10 [16])
0.15 µg/mL: IC50 (B16-F10 [7])
0.8 µg/mL: IC50 [9]
2 µg/mL: IC50 (B16-F10 [15])
10: Ratio IC50 (HaCaT [3]) | Ratio IC50 [12] | Ratio IC50 (HaCaT [13]) | Ratio IC50 (HT-29 [17]) | Ratio IC50 (B16-F10 [20]) | Ratio IC50 (HT-29 [23])
inactive: Activity (B16-F10 [5]) | Activity (B16-F10 [10]) | Activity (B16-F10 [21])
